Calls of active or inactive are those of the source.
Columns and labels:
Mus musculus [1] = experiment: Anticonvulsant activity in Albino Swiss CD-1 mouse assessed as protection against 6 Hz current-induced seizure at 100 mg/kg, ip pretreated up to 2 hrs followed by 6 Hz current induction for 3 secs relative to control; format: functional
Rattus norvegicus [2] = species: Rattus norvegicus; experiment: Displacement of omega[125I]conotoxin from N-type calcium channel in rat cerebral cortex at 100 uM by scintillation spectrophotometry
Procedure, shortened: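 Run commercially by an outside contract lab, with the compound tested at 100 μM. The read-out was percent inhibition of binding of the radiolabelled ligand, reported as compound binding.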

Rattus norvegicus [3] = species: Rattus norvegicus; experiment: Displacement of [3H]CGP 39653 from NMDA receptor in rat cerebral cortex at 100 uM after 60 mins by liquid scintillation counting
Procedure, shortened: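 Radioligand binding was run as a contract service. Percent inhibition of specific labelled-ligand binding was measured at 100 μM test compound, or 200 μM for hERG.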

Mus musculus [4] = experiment: Antiallodynic activity in oxaliplatin-induced Albino Swiss CD-1 mouse model of peripheral neuropathy assessed as elevation in pain sensitivity threshold at 50 mg/kg, ip administered 30 mins prior to oxaliplatin challenge relative to control; format: functional
Procedure, shortened: (§1)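 Male CD-1 mice, 18–25 g, that had developed oxaliplatin-induced tactile allodynia were dosed ip 30 min before testing. Doses were 25, 50 or 100 mg/kg, or 50, 100 or 150 mg/kg for the reference. Vehicle was 1% aqueous Tween 80. Paw-withdrawal force was measured by von Frey filaments. Data are mean ± SEM, analysed by repeated-measures ANOVA with Dunnett's test against oxaliplatin plus vehicle mice.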

Mus musculus [5] = experiment: Anticonvulsant activity in ip dosed Albino Swiss CD-1 mouse assessed as protection against maximal electroshock-induced seizures pretreated up to 2 hrs followed by 50 Hz current induction for […] measured at time to peak effect; format: functional; conditions: Swiss CD-1, ip
Mus musculus [6] = experiment: Protection index, ratio of TD50 for neurotoxicity in ip dosed Albino Swiss CD-1 mouse to ED50 for ip dosed maximal electroshock induced seizure Albino Swiss CD-1 mouse
Procedure, shortened: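 Acute neurological toxicity after ip dosing (1% Tween 80 suspension) was assessed in the mouse chimney test. TD50 with 95% confidence limits was derived by probit analysis. Protective index is TD50 from the chimney test divided by ED50 from the MES, scPTZ or 6 Hz test.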

Cytochrome P450 3A4 = Cytochrome P450 3A4 (Homo sapiens, UniProt P08684); experiment: Inhibition of human CYP3A4 assessed as reduction in luciferin-PPXE conversion to D-luciferin at 12.5 to 25 uM by luminescence assay; format: ADME
Sequence of Cytochrome P450 3A4 (P08684 whole entry): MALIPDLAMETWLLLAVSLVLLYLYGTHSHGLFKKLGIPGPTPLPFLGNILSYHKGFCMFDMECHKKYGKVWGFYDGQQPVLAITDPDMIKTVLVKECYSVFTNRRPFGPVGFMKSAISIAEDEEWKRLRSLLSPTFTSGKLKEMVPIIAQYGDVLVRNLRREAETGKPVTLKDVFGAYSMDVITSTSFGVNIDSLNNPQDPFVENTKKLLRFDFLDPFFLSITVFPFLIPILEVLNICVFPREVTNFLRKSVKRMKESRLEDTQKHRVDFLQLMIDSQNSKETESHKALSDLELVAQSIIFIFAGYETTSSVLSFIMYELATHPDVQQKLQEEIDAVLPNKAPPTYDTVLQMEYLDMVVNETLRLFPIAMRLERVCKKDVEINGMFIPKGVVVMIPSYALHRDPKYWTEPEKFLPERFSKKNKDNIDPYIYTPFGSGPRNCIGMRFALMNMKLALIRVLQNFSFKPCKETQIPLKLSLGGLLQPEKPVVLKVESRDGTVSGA
Procedure, shortened: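 P450-Glo luminescence assays used recombinant human CYP3A4 or CYP2D6 with conversion of luciferin-PPXE to D-luciferin. Ketoconazole (CYP3A4) and quinidine (CYP2D6) served as reference inhibitors.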

Mus musculus [7] = experiment: Toxicity in Albino Swiss CD-1 mouse assessed as effect on spontaneous locomotar activity at 25 to 150 mg/kg, ip treated 30 mins prior to test; format: organism-based; conditions: in vivo, 0.5 h
Procedure, shortened: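 Male CD-1 mice were dosed ip at 25, 50, 100 or 150 mg/kg 30 min before testing and then placed singly in activity cages. Light-beam crossings were counted over 30 min in 10 min intervals.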

Mus musculus [8] = experiment: Antinociceptive activity in Albino Swiss CD-1 mouse assessed as inhibition of capsaicin-induced nociception by measuring time spent licking injected paw at 50 mg/kg, ip administered 30 mins mins prior to capsaicin challenge measured for 5 mins relative to control; format: functional; conditions: Swiss CD-1, ip
Procedure, shortened: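 Mice (male CD-1, 18–25 g) were pretreated ip 30 min before intraplantar capsaicin. Doses were 25, 50 or 100 mg/kg, or 100, 150 or 200 mg/kg for the reference. Vehicle was 1% Tween 80 at 10 mL/kg. Duration of nociceptive response was scored over 5 min after injection. Data are mean ± SEM of 8–10 mice, by one-way ANOVA with Dunnett's test against vehicle.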

Mus musculus [9] = experiment: Antiallodynic activity in oxaliplatin-induced Albino Swiss CD-1 mouse model of peripheral neuropathy assessed as elevation in pain sensitivity threshold at 25 mg/kg, ip administered 30 mins prior to oxaliplatin challenge relative to control; format: functional; procedure, shortened: as §1
Mus musculus [10] = experiment: Antinociceptive activity in Albino Swiss CD-1 mouse assessed as inhibition of formalin-induced inflammatory pain response administered ip 30 mins before formalin injection measured after 15 to 30 mins; format: functional; conditions: Swiss CD-1, ip
Procedure, shortened: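 Male CD-1 mice were given test agents ip 30 min before subcutaneous intraplantar formalin. Doses were 12.5, 25 or 50 mg/kg, or 100, 150 or 200 mg/kg for the reference. Vehicle was 1% Tween 80 at 10 mL/kg. Paw licking time was recorded in phase I (0–5 min) and phase II (15–30 min). Data are mean ± SEM of 8–10 mice, by Dunnett's test. ED50 was obtained by log-probit analysis with 95% confidence limits.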

Mus musculus [11] = experiment: Anticonvulsant activity in Albino Swiss CD-1 mouse assessed as protection against maximal electroshock-induced seizures at 100 mg/kg, ip pretreated up to 2 hrs followed by 50 Hz current induction for […] relative to control; format: functional

With COCC(C(=O)N1CCN(c2ccc(C(F)(F)F)cc2)CC1)N1C(=O)CCC1=O (configuration not stated) as the molecule, how does the Activity (Mus musculus [1]) read?
The Activity was “<=75%”.

What about the inhibition (Rattus norvegicus [2]) of the same molecule?
The inhibition was “inactive”.

And the inhibition (Rattus norvegicus [3])?
The inhibition was “inactive”.

What about the Activity (Mus musculus [4]) of the same molecule?
Its Activity is 121%.

What about the ED50 (Mus musculus [5]) of the same molecule?
The ED50 was 79.5 to 83.3 mg/kg.

And the “Ratio TD50/ED50” value (Mus musculus [6])?
Its value is 1.9 - 2.5.

What about the “inhibition (INH)” value (Cytochrome P450 3A4) of the same molecule?
Its value is “Not Active”.

And the Activity (Mus musculus [7])?
Its Activity is “Non-Toxic”.

What about the inhibition in vivo at 50 mg/kg (Mus musculus [8]) of the same molecule?
The inhibition in vivo at 50 mg/kg was 32.7%.

And the Activity (Mus musculus [9])?
Its Activity is 112.6%.

What about the ED50 (Mus musculus [10]) of the same molecule?
Its ED50 is 5.1 mg/kg.

And the Activity (Mus musculus [11])?
The Activity was 75 - 100%.
